Source: ChEMBL document CHEMBL4007421, “Discovery and Preclinical Characterization of 3-((4-(4-Chlorophenyl)-7-fluoroquinoline-3-yl)sulfonyl)benzonitrile, a Novel Non-acetylenic Metabotropic Glutamate Receptor 5 (mGluR5) Negative Allosteric Modulator for Psychiatric Indications” (J Med Chem, 2017)
Values after ≈ are worked out from the molar mass of the structure shown.

Columns and labels:
[1] = target: T1, Metabotropic glutamate receptor 5 (Homo sapiens, UniProt P41594); assay: Displacement of [3H]M-MPEP from mGluR5 in female human post mortem parietal cortical tissue after 30 mins by scintillation counting method
T1 sequence (P41594 whole entry): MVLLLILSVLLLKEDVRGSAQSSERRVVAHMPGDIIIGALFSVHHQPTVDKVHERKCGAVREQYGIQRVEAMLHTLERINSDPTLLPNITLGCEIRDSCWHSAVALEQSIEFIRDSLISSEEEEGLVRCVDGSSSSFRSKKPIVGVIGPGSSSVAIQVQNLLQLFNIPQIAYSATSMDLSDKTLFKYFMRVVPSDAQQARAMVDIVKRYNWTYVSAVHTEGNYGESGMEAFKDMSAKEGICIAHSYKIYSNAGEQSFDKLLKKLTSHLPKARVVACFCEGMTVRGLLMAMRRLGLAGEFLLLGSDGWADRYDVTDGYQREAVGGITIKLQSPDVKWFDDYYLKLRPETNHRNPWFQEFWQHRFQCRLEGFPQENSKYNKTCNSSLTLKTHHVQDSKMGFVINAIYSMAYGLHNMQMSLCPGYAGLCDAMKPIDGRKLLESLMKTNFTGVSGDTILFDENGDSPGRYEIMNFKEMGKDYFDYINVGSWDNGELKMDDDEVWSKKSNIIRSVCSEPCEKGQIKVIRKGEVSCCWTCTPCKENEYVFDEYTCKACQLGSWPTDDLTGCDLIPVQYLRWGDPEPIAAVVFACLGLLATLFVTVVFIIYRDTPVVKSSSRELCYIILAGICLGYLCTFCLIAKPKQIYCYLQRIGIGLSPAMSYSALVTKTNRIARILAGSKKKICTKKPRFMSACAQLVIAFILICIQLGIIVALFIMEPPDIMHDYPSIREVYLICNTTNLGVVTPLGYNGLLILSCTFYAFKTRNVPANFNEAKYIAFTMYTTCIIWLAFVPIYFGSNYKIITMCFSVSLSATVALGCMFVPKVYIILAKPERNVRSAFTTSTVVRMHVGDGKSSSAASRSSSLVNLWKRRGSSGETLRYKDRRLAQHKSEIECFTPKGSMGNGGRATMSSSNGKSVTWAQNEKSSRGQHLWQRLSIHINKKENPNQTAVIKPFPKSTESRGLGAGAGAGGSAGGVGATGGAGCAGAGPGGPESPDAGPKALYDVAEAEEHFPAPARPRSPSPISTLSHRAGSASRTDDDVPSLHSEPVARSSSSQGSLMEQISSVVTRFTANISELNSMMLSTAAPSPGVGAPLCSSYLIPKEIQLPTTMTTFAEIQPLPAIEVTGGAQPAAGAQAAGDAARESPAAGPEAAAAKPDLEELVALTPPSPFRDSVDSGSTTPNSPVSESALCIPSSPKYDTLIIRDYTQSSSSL

[2] = Tmax in male Crl:CD(SD) rat at 4.5 mg/kg, po; assay type: ADME, organism-based; settings: in vivo
Outline: (§1)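 Single-dose PK: i.v. and oral dosing in Crl:CD(SD) rats and beagle dogs, plus a pilot oral nasogastric study in Cynomolgus monkeys using a Type IV lipid formulation. Rat i.v. vehicle was 80% cosolvent. Monkeys were fasted from 2 h before until 2 h after dosing, n=3 per sex. Rats also received [14C]-labelled compound orally at 50 mg/kg, with total radioactivity followed. Parameters are means; monkey values are medians.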

[3] = Plasma concentration in Wistar rat at 1 mg/kg, po after 75 mins; assay type: ADME, organism-based
Outline: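 Plasma levels taken right after the Vogel test (~75 min after oral dose) following single oral doses in lipid-based formulations; data pooled from four experiments; mean±SD.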

[4] = Clearance in male beagle dog at 0.5 mg/kg, iv administered as infusion; assay type: ADME, organism-based, Canis lupus familiaris; settings: in vivo
[5] = Terminal elimination half life in fasted male beagle dog at 1 mg/kg, po; assay type: ADME, organism-based, Canis lupus familiaris; settings: in vivo, read-out: beta t1/2 (converted)
Outline: as §1

[6] = Terminal elimination half life in female Crl:CD(SD) rat at 4.5 mg/kg, po; assay type: ADME, organism-based; settings: in vivo, read-out: beta t1/2 (converted)
Outline: as §1

[7] = Plasma protein binding in human; assay type: ADME, cell-free; settings: read-out: PPB (converted)
[8] = Aqueous solubility of the compound at pH 7.4; assay type: physicochemical
[9] = Tmax in fasted male cynomolgus monkey at 9 mg/kg, po administered as single dose; assay type: ADME, organism-based, Macaca fascicularis; settings: in vivo
Outline: as §1

Rattus norvegicus [10] = assay: Effect on spatial learning performance in po dosed Wistar rat measured as escape latency dosed 1 hr prior to first daily trial by Morris water maze test; assay type: ADME, organism-based; settings: in vivo
Outline: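 Morris water maze with male Harlan-Wistar rats (190–220 g): three trials a day for 4 days, hidden 10 cm platform, video tracking; 30 mg/kg p.o. in Type IV lipid formulation 1 h before first daily trial; plasma taken after last Day 4 trial; 7–17 rats/group.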

Plasma = assay: Plasma concentration in Wistar rat at 30 mg/kg, po administered as single dose; assay type: ADME, organism-based; settings: in vivo
[11] = target: T1, Metabotropic glutamate receptor 5; assay: Displacement of [3H]M-MPEP from recombinant human mGluR5a expressed in human A18 cell membrane homogenate
Cytochrome P450 1A2 = target: T2, Cytochrome P450 1A2 (Homo sapiens, UniProt P05177); assay: Inhibition of CYP1A2 in human liver microsomes; assay type: ADME
T2 sequence (P05177 whole entry): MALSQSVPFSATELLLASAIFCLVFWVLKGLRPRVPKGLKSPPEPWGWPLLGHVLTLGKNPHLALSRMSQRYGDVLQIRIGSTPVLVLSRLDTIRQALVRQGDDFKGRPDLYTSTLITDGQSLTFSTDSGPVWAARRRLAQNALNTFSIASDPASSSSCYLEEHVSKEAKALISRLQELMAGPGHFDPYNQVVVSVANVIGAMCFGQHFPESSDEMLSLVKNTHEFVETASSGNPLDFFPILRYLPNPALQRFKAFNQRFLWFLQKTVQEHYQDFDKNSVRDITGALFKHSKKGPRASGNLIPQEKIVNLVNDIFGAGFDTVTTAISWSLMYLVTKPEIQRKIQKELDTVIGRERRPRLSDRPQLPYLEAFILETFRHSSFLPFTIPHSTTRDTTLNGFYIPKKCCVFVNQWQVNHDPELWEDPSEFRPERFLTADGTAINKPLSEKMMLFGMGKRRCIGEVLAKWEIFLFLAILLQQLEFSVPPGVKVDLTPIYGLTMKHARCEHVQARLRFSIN

Rattus norvegicus [12] = assay: Anxiolytic activity in po dosed Wistar rat assessed as reduction in freezing behavior by contextual fearing test; assay type: functional
[13] = Cmax in male Crl:CD(SD) rat at 4.5 mg/kg, po; assay type: ADME, organism-based; design: dose 4.5 mg/kg, route oral; settings: in vivo
[14] = Terminal elimination half life in fasted male cynomolgus monkey at 9 mg/kg, po administered as single dose; assay type: ADME, organism-based, Macaca fascicularis; settings: in vivo, read-out: beta t1/2 (converted)
Outline: as §1

[15] = Clearance in male Crl:CD(SD) rat at 0.5 mg/kg, iv; assay type: ADME, organism-based; settings: in vivo
Liver [16] = assay: Intrinsic clearance in rat liver microsomes at 2.5 uM assessed per gram of liver; assay type: ADME, microsome
[17] = Clearance in female Crl:CD(SD) rat at 0.5 mg/kg, iv; assay type: ADME, organism-based; settings: in vivo
[18] = Cmax in fasted female cynomolgus monkey at 9 mg/kg, po administered as single dose; assay type: ADME, organism-based, Macaca fascicularis; design: dose 9 mg/kg, route oral; settings: in vivo
Rattus norvegicus [19] = assay: Anxiolytic activity in po dosed Wistar rat assessed as reduction in ultrasonic vocalization; assay type: functional
Rattus norvegicus [20] = assay: Therapeutic index, ratio of plasma concentration causing effect on spatial learning performance in po dosed Wistar rat by Morris water maze test to plasma concentration causing anxiolytic activity in Wistar rat by Vogel punished drinking conflict test
Outline: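 Index is the plasma level in rats at 30 mg/kg p.o. in the Morris water maze (sampled after the last trial on Day 4) divided by the plasma level at the Vogel minimum effective dose. Vogel plasma was sampled right after the test.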

[21] = Terminal elimination half life in female beagle dog at 0.5 mg/kg, iv administered as infusion; assay type: ADME, organism-based, Canis lupus familiaris; settings: in vivo, read-out: beta t1/2 (converted)
Outline: as §1

[22] = Plasma protein binding in dog; assay type: ADME, cell-free, Canis lupus familiaris; settings: read-out: PPB (converted)
[23] = Tmax in fasted female beagle dog at 1 mg/kg, po; assay type: ADME, organism-based, Canis lupus familiaris; settings: in vivo
Outline: as §1

[24] = Plasma concentration in Wistar rat at 10 mg/kg, po qd measured after first dosing during Vogel punished drinking conflict test; assay type: ADME, organism-based
Outline: (§2)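 Vogel punished-drinking test in rats after 24 h water deprivation, with 60 s unpunished drinking; oral 10 mg/kg given once daily for 19 days, vehicle group dosed only on Day 19 as first-dose control; plasma sampled right after test; n=10 per group; ANOVA with Duncan post-hoc.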

[25] = AUC(0 to 8 hrs) in fasted female cynomolgus monkey at 9 mg/kg, po administered as single dose; assay type: ADME, organism-based, Macaca fascicularis; design: time < 6 hr, dose 9 mg/kg, route oral; settings: in vivo
[26] = Volume of distribution in female beagle dog at 0.5 mg/kg, iv administered as infusion; assay type: ADME, organism-based, Canis lupus familiaris; settings: in vivo
Outline: as §1

[27] = AUC in fasted male beagle dog at 1 mg/kg, po; assay type: ADME, organism-based, Canis lupus familiaris; settings: in vivo
[28] = Volume of distribution in female Crl:CD(SD) rat at 0.5 mg/kg, iv; assay type: ADME, organism-based; settings: in vivo
Outline: as §1

Liver [29] = assay: Intrinsic clearance in dog liver microsomes at 2.5 uM assessed per gram of liver; assay type: ADME, Canis lupus familiaris, microsome
Rattus norvegicus [30] = assay: Therapeutic index, ratio of MED for effect on spatial learning performance in po dosed Wistar rat by Morris water maze test to MED for anxiolytic activity in Wistar rat by Vogel punished drinking conflict test
Outline: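 Index is the Morris water maze minimum effective dose (oral, given 1 h before the first daily trial, 4 days of 3 trials) divided by the Vogel punished drinking minimum effective dose.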

[31] = Plasma concentration in ip dosed Wistar rat at anxiolytic MED administered as suspension after 45 mins during Vogel punished drinking conflict test; assay type: ADME, organism-based
Outline: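 Vehicle was a suspension containing 5% Tween 80, given i.p. at the Vogel minimum effective dose. Plasma was sampled about 45 min after dosing, right after the Vogel punished drinking test.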

[32] = Plasma concentration in Wistar rat at 10 mg/kg, po qd for 19 days during Vogel punished drinking conflict test; assay type: ADME, organism-based
Outline: as §2

## N#Cc1cccc(S(=O)(=O)c2cnc3cc(F)ccc3c2-c2ccc(Cl)cc2)c1
[1]
  Ki: 0.0121 µM
[2]
  Tmax: 0.75 h
[3]
  concentration at 1.25 h: 99 nM
[4]
  clearance: 6.43 mL/min/kg
[5]
  half-life: 12.8 h
[6]
  half-life: 6.3 h
[7]
  fraction unbound: 0.0039
[8]
  solubility: 10 µg/mL (≈ 23.6 µM)
[9]
  Tmax: 1.7 h
Rattus norvegicus [10]
  Activity: Non-Toxic
  MED: > 30 mg/kg
Plasma
  concentration: 986 nM
[11]
  Ki: 0.0049 µM
Cytochrome P450 1A2
  IC50: > 10 µM
Rattus norvegicus [12]
  Activity: Dose-dependent effect
  ED50: 0.95 mg/kg
[13]
  Cmax: 369 nM
[14]
  half-life: 1.4 h
[15]
  clearance: 27.9 mL/min/kg
Liver [16]
  CLint: 0.25 mL/min/g
[17]
  clearance: 14.3 mL/min/kg
[18]
  Cmax: 33 nM
Rattus norvegicus [19]
  Activity: Dose-dependent effect
  ED50: 1.5 mg/kg
Rattus norvegicus [20]
  TI: 28.3
[21]
  half-life: 11.8 h
[22]
  fraction unbound: 0.0025
[23]
  Tmax: 0.83 h
[24]
  concentration at 1 day: 787 nM
[25]
  AUC(0-t) at 6 h: 0.087 µM·h
[26]
  Vd: 9.2 L/kg
[27]
  AUC: 1.86 µM·h
[28]
  Vd: 9.6 L/kg
Liver [29]
  CLint: 0.27 mL/min/g
Rattus norvegicus [30]
  TI: >30
[31]
  concentration at 0.75 h: 51.1 nM
[32]
  concentration at 456 h: 513 nM
